Key:
[1] = Toxicity in CF1 mouse assessed as induction of motor impairment during acute (1 hr) observation period by rotarod assay; conditions: mouse, in vivo, 1 h
Procedure, shortened: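 Male CF-1 mice, ip dosing in miglyol 840/DMSO (95%/5%), up to 800 mg/kg. Rotarod at 6 rpm done 1 h after dosing, on the same animals just before 6 Hz testing. Falling three times within one minute scored as impaired; animals also inspected visually.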

[2] = biological target: Cytochrome P450 2D6 (Homo sapiens, UniProt P10635); test: Inhibition of CYP2D6 in human liver microsomes using isoform-specific probe substrates incubated for 15 to 30 mins by LC-MS/MS analysis; type: ADME
Procedure, shortened: (§1)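 Pooled mixed-gender human liver microsomes 0.2 mg/mL in 100 mM potassium phosphate with 2 mM NADPH. Isoform-specific probe substrates near Km. Organic solvent ≤1% final. Incubated 37°C for 15–30 min, quenched with acetonitrile plus internal standard. Probe metabolites measured by LC-MS/MS; percent inhibition versus vehicle, IC50 by variable-slope sigmoid fit.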

[3] = Toxicity in CF1 mouse assessed as induction of lethality measured after electric stimulation after 24 hrs at >500 mg/kg; type: organism-based; conditions: in vivo
[4] = biological target: T1, Cytochrome P450 2C8 (Homo sapiens, UniProt P10632); test: Inhibition of CYP2C8 in human liver microsomes using isoform-specific probe substrates incubated for 15 to 30 mins by LC-MS/MS analysis; type: ADME; procedure, shortened: as §1
T1 sequence (P10632 whole entry): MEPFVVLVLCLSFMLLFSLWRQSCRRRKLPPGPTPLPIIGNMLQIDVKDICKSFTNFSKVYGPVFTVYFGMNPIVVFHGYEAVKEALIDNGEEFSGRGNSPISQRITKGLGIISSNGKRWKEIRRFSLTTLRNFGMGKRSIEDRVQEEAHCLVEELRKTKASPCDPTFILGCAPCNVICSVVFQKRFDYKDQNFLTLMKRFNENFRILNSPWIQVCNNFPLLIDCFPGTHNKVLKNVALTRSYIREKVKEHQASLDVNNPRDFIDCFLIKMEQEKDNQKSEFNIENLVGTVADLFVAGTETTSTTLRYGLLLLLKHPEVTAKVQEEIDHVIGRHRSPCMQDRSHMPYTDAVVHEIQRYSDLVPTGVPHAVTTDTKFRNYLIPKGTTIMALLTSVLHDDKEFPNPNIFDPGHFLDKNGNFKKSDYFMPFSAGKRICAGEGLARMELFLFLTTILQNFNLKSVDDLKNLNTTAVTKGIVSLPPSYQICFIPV

Cytochrome P450 2D6, sequence (P10635 whole entry, canonical isoform): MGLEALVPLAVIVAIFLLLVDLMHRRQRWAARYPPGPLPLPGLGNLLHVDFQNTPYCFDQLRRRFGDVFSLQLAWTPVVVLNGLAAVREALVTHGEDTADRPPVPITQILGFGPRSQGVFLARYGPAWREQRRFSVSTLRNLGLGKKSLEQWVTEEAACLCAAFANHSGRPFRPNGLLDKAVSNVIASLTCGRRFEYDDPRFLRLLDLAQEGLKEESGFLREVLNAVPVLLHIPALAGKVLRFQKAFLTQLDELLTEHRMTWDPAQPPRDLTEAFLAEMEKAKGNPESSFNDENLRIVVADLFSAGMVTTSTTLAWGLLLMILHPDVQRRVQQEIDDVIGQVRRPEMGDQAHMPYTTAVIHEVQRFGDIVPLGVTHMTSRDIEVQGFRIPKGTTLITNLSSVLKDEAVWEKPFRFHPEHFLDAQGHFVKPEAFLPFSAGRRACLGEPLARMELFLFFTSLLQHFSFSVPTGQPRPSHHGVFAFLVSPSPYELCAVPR

CC(C)CCNC1=CC(=O)c2ccccc2C1=O
TD50 [1]: > 800 mg/kg
IC50 [2]: > 100 µM
Activity [3]: Toxic
IC50 [4]: 54.1 µM

— ChEMBL document CHEMBL4602726, “Discovery of the First Vitamin K Analogue as a Potential Treatment of Pharmacoresistant Seizures” (J Med Chem, 2020)
